Results as given in ChEMBL document CHEMBL3621107, “Ring fusion strategy for synthesis and lead optimization of sulfur-substituted anthra[1,2-c][1,2,5]thiadiazole-6,11-dione derivatives as promising scaffold of antitumor agents” (Eur J Med Chem, 2015).
pIC50: −log10 of the molar value.

Columns and labels:
DU-145 [1] = experiment: Cytotoxicity against human DU145 cells after 72 hrs by MTT assay; format: functional, cell-based; conditions: DU-145, 72 h
Procedure, shortened: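 DU-145 cells grown in RPMI-1640 with 5% heat-inactivated fetal calf serum at 37 °C, 5% CO2. About 2×10^3 cells per well were seeded and incubated for 24 h. Compounds were dissolved in DMSO freshly and diluted into medium (vehicle 0.1% DMSO), then cells were exposed for 72 h. MTT was added for 3 h at 37 °C and absorbance read at 570 nm.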

MOLT-4 = experiment: Cytotoxicity against human MOLT4 cells assessed as cell growth at 10 uM after 48 hrs by SRB assay relative to control; format: functional; conditions: MOLT-4, 48 h, read-out: Activity
Procedure, shortened: (§1)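 First-stage NCI DTP one-dose screen against the 60 human tumour cell line panel. Compounds were tested at a single 10 μM level, and results are given as growth percentage.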

T47D = experiment: Cytotoxicity against human T47D cells assessed as cell growth at 10 uM after 48 hrs by SRB assay relative to control; format: functional; conditions: read-out: Activity
Procedure, shortened: (§2)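 NCI-60 one-dose screen run by NCI DTP: each cell line exposed to a single 10 µM dose, and percentage growth recorded against untreated growth.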

ACHN = experiment: Cytotoxicity against human ACHN cells assessed as cell growth at 10 uM after 48 hrs by SRB assay relative to control; format: functional; conditions: read-out: Activity
Procedure, shortened: (§3)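 First-stage NCI-60 screen by the NCI Developmental Therapeutics Program. Each compound was tested once at a single concentration of 10 μM against the 60-cell-line panel. Growth percentage was reported for each cell line.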

SNB-75 = experiment: Cytotoxicity against human SNB75 cells assessed as cell growth at 10 uM after 48 hrs by SRB assay relative to control; format: functional; conditions: SNB-75, 48 h, read-out: Activity; procedure, shortened: as §2
DU-145 [2] = experiment: Cytotoxicity against human DU145 cells assessed as cell growth at 10 uM after 48 hrs by SRB assay relative to control; format: functional; conditions: DU-145, 48 h, read-out: Activity; procedure, shortened: as §3
NCI-H522 = experiment: Cytotoxicity against human NCI-H522 cells assessed as cell growth at 10 uM after 48 hrs by SRB assay relative to control; format: functional; conditions: NCI-H522, 48 h, read-out: Activity; procedure, shortened: as §1
K562 = experiment: Cytotoxicity against human K562 cells assessed as cell growth at 10 uM after 48 hrs by SRB assay relative to control; format: functional; conditions: K562, 48 h, read-out: Activity; procedure, shortened: as §3
LOX IMVI = experiment: Cytotoxicity against human LOXIMVI cells assessed as cell growth at 10 uM after 48 hrs by SRB assay relative to control; format: functional; conditions: read-out: Activity; procedure, shortened: as §3
U-251 = experiment: Cytotoxicity against human U251 cells assessed as cell growth at 10 uM after 48 hrs by SRB assay relative to control; format: functional; conditions: U-251, 48 h, read-out: Activity; procedure, shortened: as §2
HT-29 = experiment: Cytotoxicity against human HT-29 cells assessed as cell growth at 10 uM after 48 hrs by SRB assay relative to control; format: functional; conditions: HT-29, 48 h, read-out: Activity; procedure, shortened: as §3
[3] = Cytotoxicity against human EKVX cells assessed as cell growth at 10 uM after 48 hrs by SRB assay relative to control; format: functional; conditions: read-out: Activity; procedure, shortened: as §3
PC-3 = experiment: Cytotoxicity against human PC3 cells assessed as cell growth at 10 uM after 48 hrs by SRB assay relative to control; format: functional; conditions: PC-3, 48 h, read-out: Activity; procedure, shortened: as §1
A498 = experiment: Cytotoxicity against human A498 cells assessed as cell growth at 10 uM after 48 hrs by SRB assay relative to control; format: functional; conditions: A498, 48 h, read-out: Activity; procedure, shortened: as §3
RXF 393 = experiment: Cytotoxicity against human RXF393 cells assessed as cell growth at 10 uM after 48 hrs by SRB assay relative to control; format: functional; conditions: RXF 393, 48 h, read-out: Activity; procedure, shortened: as §1
IGROV-1 = experiment: Cytotoxicity against human IGROV1 cells assessed as cell growth at 10 uM after 48 hrs by SRB assay relative to control; format: functional; conditions: IGROV-1, 48 h, read-out: Activity; procedure, shortened: as §3
HOP-92 = experiment: Cytotoxicity against human HOP92 cells assessed as cell growth at 10 uM after 48 hrs by SRB assay relative to control; format: functional; conditions: HOP-92, 48 h, read-out: Activity; procedure, shortened: as §3
BT-549 = experiment: Cytotoxicity against human BT549 cells assessed as cell growth at 10 uM after 48 hrs by SRB assay relative to control; format: functional; conditions: BT-549, 48 h, read-out: Activity; procedure, shortened: as §3
RPMI-8226 = experiment: Cytotoxicity against human RPMI8226 cells assessed as cell growth at 10 uM after 48 hrs by SRB assay relative to control; format: functional; conditions: RPMI-8226, 48 h, read-out: Activity; procedure, shortened: as §1
HCC 2998 = experiment: Cytotoxicity against human HCC2998 cells assessed as cell growth at 10 uM after 48 hrs by SRB assay relative to control; format: functional; conditions: HCC 2998, 48 h, read-out: Activity; procedure, shortened: as §3
M14 = experiment: Cytotoxicity against human M14 cells assessed as cell growth at 10 uM after 48 hrs by SRB assay relative to control; format: functional; conditions: M14, 48 h, read-out: Activity; procedure, shortened: as §3
SF-268 = experiment: Cytotoxicity against human SF268 cells assessed as cell growth at 10 uM after 48 hrs by SRB assay relative to control; format: functional; conditions: SF-268, 48 h, read-out: Activity; procedure, shortened: as §1
SK-MEL-5 = experiment: Cytotoxicity against human SK-MEL-5 cells assessed as cell growth at 10 uM after 48 hrs by SRB assay relative to control; format: functional; conditions: SK-MEL-5, 48 h, read-out: Activity; procedure, shortened: as §1
OVCAR-3 = experiment: Cytotoxicity against human OVCAR3 cells assessed as cell growth at 10 uM after 48 hrs by SRB assay relative to control; format: functional; conditions: OVCAR-3, 48 h, read-out: Activity; procedure, shortened: as §1
MDA-MB-435 = experiment: Cytotoxicity against human MDA-MB-435 cells assessed as cell growth at 10 uM after 48 hrs by SRB assay relative to control; format: functional; conditions: MDA-MB-435, 48 h, read-out: Activity; procedure, shortened: as §1
MDA-MB-468 = experiment: Cytotoxicity against human MDA-MB-468 cells assessed as cell growth at 10 uM after 48 hrs by SRB assay relative to control; format: functional; conditions: MDA-MB-468, 48 h, read-out: Activity; procedure, shortened: as §1
[4] = Cytotoxicity against human Hs578T cells assessed as cell growth at 10 uM after 48 hrs by SRB assay relative to control; format: functional; conditions: Hs-578T, read-out: Activity; procedure, shortened: as §3
CAKI-1 = experiment: Cytotoxicity against human Caki1 cells assessed as cell growth at 10 uM after 48 hrs by SRB assay relative to control; format: functional; conditions: CAKI-1, 48 h, read-out: Activity; procedure, shortened: as §3

Compound	pIC50 (DU-145 [1])	growth at 10 µM (MOLT-4) [%]	growth at 10 µM (T47D) [%]	growth at 10 µM (ACHN) [%]	growth at 10 µM (SNB-75) [%]	growth at 10 µM (DU-145 [2]) [%]	growth at 10 µM (NCI-H522) [%]	growth at 10 µM (K562) [%]	growth at 10 µM (LOX IMVI) [%]	growth at 10 µM (U-251) [%]	growth at 10 µM (HT-29) [%]	growth at 10 µM [3] [%]	growth at 10 µM (PC-3) [%]	growth at 10 µM (A498) [%]	growth at 10 µM (RXF 393) [%]	growth at 10 µM (HOP-92) [%]	growth at 10 µM (BT-549) [%]	growth at 10 µM (RPMI-8226) [%]	growth at 10 µM (HCC 2998) [%]	growth at 10 µM (M14) [%]	also measured
Cc1ccc(Sc2cc3c(c4nsnc24)C(=O)c2ccccc2C3=O)c(C)c1	4.80	91	75.4	94.2	76	110	96.8	68	90.4	105	101	109	76.1	84.4	106	97.8	94.5	85.1	121	101	growth at 10 µM (IGROV-1): 95%; growth at 10 µM (SF-268): 90.6%; growth at 10 µM (SK-MEL-5): 110%; growth at 10 µM (OVCAR-3): 105%; growth at 10 µM (MDA-MB-435): 106%; growth at 10 µM (MDA-MB-468): 100%; growth at 10 µM [4]: 99.1%
O=C1c2ccccc2C(=O)c2c1cc(Sc1ccc(F)cc1F)c1nsnc21	5.04	-41.6	-28.6	34.9	42.9	41.3	61.1	-21.1	-42	34.5	102	98.1	-9.72	50.8	36.7	-18.4	66.4	6.29	107	53.8	growth at 10 µM (CAKI-1): 24%; growth at 10 µM (SF-268): 8.47%; growth at 10 µM (SK-MEL-5): 48.5%; growth at 10 µM (OVCAR-3): -52.3%; growth at 10 µM (MDA-MB-435): -85.3%; growth at 10 µM (MDA-MB-468): -87%; growth at 10 µM [4]: 50.1%
COc1cccc(Sc2cc3c(c4nsnc24)C(=O)c2ccccc2C3=O)c1	< 4.82	35.8	69.1	98.7	81.8	98.9	82.4	38.5	71	101	105	105	76	83.7	124	101	94.9	52	105	94.2	growth at 10 µM (IGROV-1): 99.9%; growth at 10 µM (SF-268): 89.8%; growth at 10 µM (SK-MEL-5): 100%; growth at 10 µM (OVCAR-3): 85.8%; growth at 10 µM (MDA-MB-435): 72.5%; growth at 10 µM (MDA-MB-468): 93.5%; growth at 10 µM [4]: 93.8%
